Screens: PubChem, The Scripps Research Institute Molecular Screening Center
TCR-CD3 inh: inhibitors of human TCR-CD3 interaction; inhibition, % at 9.4 µM; AID 651800; 0.37% of 360,000 active; TAMRA-labeled TCR probe fluorescence, biochemical; in the data active = inhibition above about 19%;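 also: recombinant mutant TCR 2C K166C tagged with TAMRA read by polarization; 0% = receptor in buffer alone and 100% = receptor with positive control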
Tn6 DDE FP: DD(E)-Tn6 binding inhibition, primary FP screen. Fibrin DD(E) TRITC-Tn6 fluorescence polarization displacement. 0.21% of 370,000 active. AID 720509. inhibition, % at 8.3 µM;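 active = inhibition above a per-campaign cutoff: mean of compounds within control limits plus 3 SD, cut at about 15% in these data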;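 also: 0% = median of all compound wells on the plate and 100% = blocking peptide control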
Target sequence (P02675 whole entry, looked up): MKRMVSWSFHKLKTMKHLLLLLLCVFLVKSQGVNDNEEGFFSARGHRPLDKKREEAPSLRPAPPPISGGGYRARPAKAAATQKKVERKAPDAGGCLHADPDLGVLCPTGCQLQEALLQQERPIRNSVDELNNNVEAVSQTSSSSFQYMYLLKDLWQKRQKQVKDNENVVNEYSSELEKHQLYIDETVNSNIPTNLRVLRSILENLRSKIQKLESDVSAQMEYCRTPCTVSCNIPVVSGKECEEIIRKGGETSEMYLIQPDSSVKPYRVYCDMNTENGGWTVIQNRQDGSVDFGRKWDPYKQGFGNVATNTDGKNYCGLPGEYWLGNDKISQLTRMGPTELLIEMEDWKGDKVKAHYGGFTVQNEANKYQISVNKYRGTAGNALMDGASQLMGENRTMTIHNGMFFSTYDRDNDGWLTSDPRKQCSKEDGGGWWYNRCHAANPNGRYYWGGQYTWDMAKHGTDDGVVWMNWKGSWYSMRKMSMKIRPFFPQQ
SIAE inh: inhibitors of human sialic acid acetylesterase SIAE | 0.69% of 370,000 active | SIAE FP-Rh probe binding, fluorescence polarization | Q9HAT2 | inhibition, % at 9.66 µM;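 active = inhibition above a cutoff: mean of compounds within the control limits plus 3 SD of those, cut at about 17% in these data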;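 also: 0% = plate median of compound wells and 100% = probe without SIAE protein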
DDE Tn7 FP inh: inhibitors of Tn7 peptide binding to human fibrin DD(E). P02675. FP displacement of FITC-Tn7 peptide from fibrin DD(E); 0% = median of compound wells per plate. inhibition, % at 8.3 µM. 0.13% of 370,000 active;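 active = inhibition above the mean of compounds falling within the control limits plus 3 SD of them, cut at about 14% in these data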;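 also: 0% = plate median of compound wells and 100% = 10 µM Aha-Tn7 peptide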
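Also added: labelled Tn7 tracer, 0.1 µM; Assay system: human fibrin DD(E) protein; Amount: 2 µM fibrin DD(E); Schedule: 10 min compound pre-incubation, 3 h probe incubation at room temperature; Repeats: one replicate per compound; Read-out basis: percent inhibition; Measured by: fluorescence polarization of the labelled Tn7 tracer.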
HTRA1 inh: inhibitors of human serine peptidase HTRA1. Q92743. AID 504803. recombinant HTRA1, FP-rhodamine activity-based probe, fluorescence polarization. inhibition, % at 5.96 µM. 0.5% of 340,000 active; in the data active = inhibition above about 36%;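 also: 0% = enzyme with DMSO and 100% = wells lacking enzyme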
ABHD4 inh: ABHD4 (mouse) inhibition, primary FP screen | purified mABHD4, FP-Rh probe fluorescence polarization | AID 720543 | inhibition, % at 8.92 µM | Q8VD66 | 0.54% of 370,000 active;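 active = inhibition exceeding the mean over every tested compound plus 3 SD, cut at about 30% in these data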;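 also: 0% = plate median of compound wells and 100% = S159A mutant with DMSO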
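Material: mouse ABHD4 enzyme, wild type; Benchmarks: S159A mutant high control, sample median low control; Buffer or medium: HEPES pH 7.0, NaCl, Pluronic buffer; Signal: fluorescence polarization; Read-out: percent inhibition of probe binding, normalized to plate controls; Timing: pre-incubation 45 min, probe exposure 60 min, at 25 °C; Dosing: 8.92 µM, single dose.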
SIAE inh conf: confirmation of human SIAE inhibitors; shares compounds with SIAE inh; SIAE FP-Rh activity-based probe, fluorescence polarization; inhibition, % at 9.66 µM; 13% of 2,300 active; AID 1117263;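 active = mean inhibition of the replicates above the hit cutoff set in the primary screen, cut at about 17% in these data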;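 also: 0% = SIAE with DMSO and probe and 100% = probe without SIAE; inhibitors lower polarization as more probe stays unbound to SIAE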
Numbers without * were called inactive; / = no result given. In the library only some 1.8% were active in any assay of this set; here they are far more common.

SMILES	TCR-CD3 inh	Tn6 DDE FP	SIAE inh	DDE Tn7 FP inh	HTRA1 inh	ABHD4 inh	SIAE inh conf
CCNC(=S)NNC(=O)c1cc(-c2cccc(OC)c2)nc2ccccc12	3	4	22*	1	1	11	1
COc1cccc(Nc2ccc(C(=O)O)cc2N)c1	1	2	-2	4	15	22	/
O=C(CCc1ccccc1)N[C@H]1[C@@H](OC(=O)c2cnccn2)CCC[C@]12C(=O)N(Cc1ccccc1)c1ccccc12	/	-5	-7	-1	/	0	/
COC(=O)C1CN(Cc2ccc(F)cc2)CCS(=O)(=O)N1Cc1cn(Cc2ccccc2)nn1 (configuration not stated)	/	-5	-2	-2	/	8	/
Cc1ccccc1C(=O)Nc1ccc(S(=O)(=O)N2CCN(C)CC2)cc1	-6	-4	19*	2	2	-4	-5
CCN(CC)C1=NC=CC(c2ccccc2)=CC1C (configuration not stated)	-5	-9	28*	-4	2	-7	-3
CN(Cc1cccs1)C(=O)c1ccc(S(=O)(=O)N2CCCCC2)cc1	-6	5	2	-2	9	-2	/
COC(=O)[C@H]1C[C@@]2(C#N)c3ccccc3N(C(=O)OC(C)(C)C)[C@H]2N1C(=O)OC(C)(C)C	/	-4	4	-5	/	2	/
O=S(=O)(c1ccc(Cl)c(NC(=S)N/N=C/c2ccc(O)cc2)c1)N1CCOCC1	-1	2	18*	5	-19	2	5
C/C(=N\NC(=O)Cc1csc(N2CCOCC2)n1)c1ccccc1	-12	-8	21*	-3	-2	2	-1
O=C(O)c1ccc(-c2cccc(Cl)c2)o1	2	-2	18*	-3	-4	-5	7
Cc1ccc(S(=O)(=O)N2CCN(C(=O)c3cccn3C)CC2)cc1	/	-2	5	1	/	2	/
CCOC(=O)c1sc(Nc2nc3c(OC)cccc3s2)cc1C	-6	-9	19*	-18	-2	9	1
Nc1ccc(C(=O)OCCc2ccccc2)cc1	8	0	0	-2	-7	-6	/
Cc1cc(C)c2c(ccc3ccccc32)n1	-4	-2	2	-4	-4	4	/
Cc1ccc(C2=CC(=O)C[C@H](c3ccc(Cl)cc3)C2)cc1	/	/	/	/	-37	/	/
C[C@H]1[C@@H](NC(=O)Cc2ccsc2)CC[C@@]23CCCN2C(=O)CCC[C@@H]13	/	-3	-3	-6	/	0	/
COc1c(C(C)(C)C)cc(S(=O)(=O)N2c3ccccc3C[C@H]2C)cc1C(C)(C)C	/	-3	3	-1	/	-1	/
CC(C)[C@@H](CO)NC(=O)[C@H]1O[C@@H](n2cnc3c(N)ncnc32)[C@H](O)[C@@H]1O	-6	6	8	-7	/	0	/
OC1C2CN3CCN(C2)CC1(Cc1ccccc1)C3 (configuration not stated)	12	2	21*	0	2	4	-2
NC(=O)c1ccc(NC(=O)c2cc(S(=O)(=O)N3CCCCC3)ccc2N2CCOCC2)cc1	-1	13	21*	1	-3	5	-3
COc1ccccc1-c1sc2ccccc2c1-c1ccc(O)cc1	-1	-6	-1	-8	0	-17	/
Cc1cc([N+](=O)[O-])cc2c1NC(c1ccccn1)C1CC=CC21 (configuration not stated)	3	7	17	-3	11	18	/
CCCN1CCS(=O)(=O)N(Cc2cn(Cc3ccc(F)cc3)nn2)C(C(=O)OC)C1 (configuration not stated)	/	1	0	-3	/	-2	/
C/C(=N/Nc1ccnc2cc(Cl)ccc12)c1ccc(O)cc1	2	-4	37*	-1	4	29	15
SMILES	TCR-CD3 inh	Tn6 DDE FP	SIAE inh	DDE Tn7 FP inh	HTRA1 inh	ABHD4 inh	SIAE inh conf
COc1ccc(-c2nnc(SCC(=O)Nc3ccc(S(=O)(=O)Nc4cc(C)nc(C)n4)cc3)n2-c2ccc(OC)cc2)cc1	/	-5	1	3	/	-10	/
O=C(N=C1N(CC2CC2)CC2(C=C3CCCCC3n3c(=O)n(-c4ccccc4)c(=O)n32)N1C(=O)OCc1ccccc1)c1ccccc1 (configuration not stated)	/	9	2	6	/	1	/
Cc1ccc(/C=N\NC(=O)/C(=C\Nc2nccc(C)n2)NC(=O)c2ccccc2)cc1	3	2	18*	-1	-7	10	7
Cc1ccc(-c2nnc(SCC(=O)Nc3ccc(OCc4ccccc4)cc3)n2-c2ccc(Cl)cc2)cc1	/	8	-2	-1	/	5	/
CC(C)=CCc1cc(-c2oc3cc(O)cc(O)c3c(=O)c2O)ccc1O	10	-15	23*	-6	12	15	1
CC(=O)Nc1nc(C)c(-c2csc(Nc3cccc(C(C)=O)c3)n2)s1	-12	-3	42*	-2	12	21	65*
O=C(Cc1c[nH]c2ccccc12)Nc1ccc(Nc2cccnc2)c(-c2ccc(Oc3ccccc3)cc2)c1	1	-2	18*	2	/	9	6
Cc1cc(C)nc(N2CCCC(C(=O)NC(C)C)C2)n1 (configuration not stated)	1	-2	18*	-1	8	0	-5
CC(C)Cn1c(SCC(=O)c2ccc(Cl)s2)nnc1-c1ccco1	-1	4	25*	3	-22	3	3
COC(=O)[C@]12C[C@H](CC(=O)NCCC(C)C)C(=O)N(Cc3cccc4ccccc34)C1=C[C@H](C(C)C)O[C@@H]2C1CC1	/	2	4	-1	/	-5	/
CCCCCCCCN1CCS(=O)(=O)N(Cc2ccc(OC)cc2)C(C(=O)OC)C1 (configuration not stated)	/	-2	3	9	/	-5	/
Cc1ccc(NC(=S)NNC(=O)CSc2nnc(SCc3cccc4ccccc34)s2)cc1	/	-8	-15	5	/	-6	/
O=C(NCc1ccc2[nH]c3c(c2c1)CCCC3)c1ccc(S(=O)(=O)N2CCCCC2)cc1	-4	4	2	-18	-5	-15	/
CN(C)CCN(C(=O)C1CCN(S(=O)(=O)c2cccs2)CC1)c1nc2c(F)cccc2s1	-3	1	19*	-11	0	4	-1
Cc1ccc2oc(=O)c(/C=C(\O)C(C)(C)C)nc2c1	1	0	6	-6	1	21	/
CCn1nc(NS(=O)(=O)c2ccc(NC(C)=O)cc2)c2cc3cccc(C)c3nc21	3	-6	18*	-1	6	8	-3
Clc1ccc(CN2CCN(N=Cc3ccncc3)CC2)cc1	/	1	3	-6	/	1	/
CN(C)c1ccc(N2C(=O)CSC2=S)cc1	-46	-2	-15	-7	19	29	/
O=C(Nc1ccccc1)Nc1csc2ccccc12	3	-21	18*	-4	/	9	-1
